Reference: publication PMC3574193 (Journal of medicinal chemistry, 2013)
Entries after “also recorded” stand apart in the source; their conditions may differ.

Legend:
[1] = cited from earlier work
[2] = Preliminary half-life studies in rats; format: in vivo; settings: data not shown
[3] = biological target: T1, human Trx W31A mutant (Homo sapiens, UniProt P10599, W31A); assay: In vitro thioredoxin activity assay with W31A mutant; format: biochemical; settings: W31A mutant of human Trx
T1 sequence (P10599 1-105 W31A): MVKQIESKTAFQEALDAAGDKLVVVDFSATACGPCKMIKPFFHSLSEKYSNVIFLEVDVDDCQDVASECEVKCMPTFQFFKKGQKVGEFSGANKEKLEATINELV
Procedure, shortened: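 Pre-reduced enzyme was desalted by spin column, quantified by A280 and used within 2 h. It was reacted with test compound, 10 µM each, in 0.1 M phosphate-citrate pH 6.0 at room temperature. Aromatic product accumulation was fitted exponentially for kinh/Ki.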

[4] = biological target: T2, extracellular TG2 in T84 enterocytic cells (Homo sapiens, UniProt P21980); assay: Trx-mediated TG2 activation in T84 enterocytic cells; format: cell-based; settings: 25 µM ERW1041E
T2 sequence (P21980 1-687): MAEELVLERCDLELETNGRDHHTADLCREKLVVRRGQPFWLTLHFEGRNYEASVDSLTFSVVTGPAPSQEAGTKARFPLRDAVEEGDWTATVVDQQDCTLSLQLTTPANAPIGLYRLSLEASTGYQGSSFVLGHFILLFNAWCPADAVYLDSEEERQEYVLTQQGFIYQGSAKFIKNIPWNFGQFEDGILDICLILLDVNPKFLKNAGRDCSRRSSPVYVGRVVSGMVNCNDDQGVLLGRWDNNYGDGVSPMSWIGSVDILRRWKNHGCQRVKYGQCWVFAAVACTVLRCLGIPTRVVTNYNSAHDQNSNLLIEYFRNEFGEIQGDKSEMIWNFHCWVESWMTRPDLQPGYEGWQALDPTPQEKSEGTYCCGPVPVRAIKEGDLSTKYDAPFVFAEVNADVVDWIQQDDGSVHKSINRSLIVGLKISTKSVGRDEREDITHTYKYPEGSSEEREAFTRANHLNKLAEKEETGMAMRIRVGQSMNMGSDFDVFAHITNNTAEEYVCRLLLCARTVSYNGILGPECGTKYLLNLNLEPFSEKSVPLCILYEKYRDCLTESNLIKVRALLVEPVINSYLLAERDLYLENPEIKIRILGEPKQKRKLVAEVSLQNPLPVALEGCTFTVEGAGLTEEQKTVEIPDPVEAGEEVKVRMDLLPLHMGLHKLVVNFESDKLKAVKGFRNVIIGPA

In the case of CCC(C)SSc1ncc[nH]1 (stereo not shown) [Compound 1, 2-(sec-butyldisulfanyl)-1H-imidazole], the half-life in humans [1] is listed as “extremely short half-life” and the half-life in rats [2] is listed as “short half-life”.
For CCC(C)SSc1nc2ccccc2[nH]1 (stereo not shown) [Compound 14, 2-(sec-butyldisulfanyl)-1H-benzo[d]imidazole], the “kinh/Ki with W31A Trx” value [3] was 23700 M⁻¹ s⁻¹.
With O=C(NC[C@@H]1CC(Br)=NO1)[C@@H]1CCCN1C(=O)OCc1cnc2ccccc2c1 [ERW1041E, (S)-quinolin-3-ylmethyl 2-((((S)-3-bromo-4,5-dihydroisoxazol-5-yl)methyl)carbamoyl)pyrrolidine-1-carboxylate] the “effect on Trx mediated 5BP incorporation” value [4] was “fully suppressed; also recorded: completely blocked”.
